What was measured:
[1] = molecular target: DNA polymerase beta (Homo sapiens, UniProt P06746); test: Compound was evaluated for the inhibition of cellular DNA polymerase (beta)
In short: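 HeLa-derived pol β (0.25 unit), 15 min at 37 °C, in 50 mM Tris-HCl pH 8.7, 100 mM KCl, 10 mM MgCl2, 1 mM DTT, 0.4 mg/mL BSA. TTP analogues were tested on poly(dA)·oligo(dT)15 with [3H]TTP. dCTP analogues used activated DNA, [3H]dCTP and the other three dNTPs. Read-out was [3H] incorporation.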

[2] = molecular target: T1, DNA polymerase subunit gamma-1 (Homo sapiens, UniProt P54098); test: Compound was evaluated for the inhibition of cellular DNA polymerase (gamma)
T1 sequence (P54098 whole entry): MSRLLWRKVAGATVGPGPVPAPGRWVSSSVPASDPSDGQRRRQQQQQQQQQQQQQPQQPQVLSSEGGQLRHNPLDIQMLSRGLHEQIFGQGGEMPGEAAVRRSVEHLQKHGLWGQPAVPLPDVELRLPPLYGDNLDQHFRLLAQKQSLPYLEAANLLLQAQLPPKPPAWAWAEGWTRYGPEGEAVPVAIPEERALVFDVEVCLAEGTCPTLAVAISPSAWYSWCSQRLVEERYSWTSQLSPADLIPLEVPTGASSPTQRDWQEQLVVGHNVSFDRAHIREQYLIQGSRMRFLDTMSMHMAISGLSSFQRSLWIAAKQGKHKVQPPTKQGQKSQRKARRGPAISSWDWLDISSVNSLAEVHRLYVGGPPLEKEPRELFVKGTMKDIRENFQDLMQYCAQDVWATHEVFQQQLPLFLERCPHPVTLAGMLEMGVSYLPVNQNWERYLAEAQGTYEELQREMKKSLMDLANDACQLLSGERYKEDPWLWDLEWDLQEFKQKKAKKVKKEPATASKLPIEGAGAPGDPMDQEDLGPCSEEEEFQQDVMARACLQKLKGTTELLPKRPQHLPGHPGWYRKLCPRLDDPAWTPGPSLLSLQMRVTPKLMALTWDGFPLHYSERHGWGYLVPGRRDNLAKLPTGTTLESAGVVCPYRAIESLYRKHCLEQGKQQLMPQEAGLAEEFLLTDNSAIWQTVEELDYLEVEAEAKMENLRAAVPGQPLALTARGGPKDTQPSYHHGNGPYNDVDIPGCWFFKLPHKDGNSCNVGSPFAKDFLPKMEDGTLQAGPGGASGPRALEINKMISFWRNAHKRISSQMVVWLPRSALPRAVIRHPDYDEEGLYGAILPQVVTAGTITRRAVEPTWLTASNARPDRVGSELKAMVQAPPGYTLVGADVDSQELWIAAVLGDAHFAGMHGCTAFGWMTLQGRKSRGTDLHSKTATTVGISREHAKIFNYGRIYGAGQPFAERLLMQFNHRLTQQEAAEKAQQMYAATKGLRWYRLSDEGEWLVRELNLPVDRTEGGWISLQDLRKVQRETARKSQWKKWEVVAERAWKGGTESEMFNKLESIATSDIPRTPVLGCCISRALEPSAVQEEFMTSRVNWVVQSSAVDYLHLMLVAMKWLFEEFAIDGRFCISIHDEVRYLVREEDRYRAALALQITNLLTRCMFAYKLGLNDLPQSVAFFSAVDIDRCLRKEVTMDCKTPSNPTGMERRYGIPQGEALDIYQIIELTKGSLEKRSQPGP

[3] = tested on: Hepatitis B virus; test: Compound was evaluated for 50% inhibition of HBV polymerases (Hepatitis B virus); type: functional, organism-based
In short: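 Endogenous polymerase in virions pelleted from HBV- or DHBV-positive sera, resuspended in PBS and lysed with 2-mercaptoethanol/Nonidet P-40. Run 60 min at 37 °C in 50 mM Tris-HCl pH 8.1, 60 mM KCl, 40 mM MgCl2. Substrates were 100 μM each of the three unlabeled dNTPs plus 0.4 μM [3H]TTP or [3H]dCTP, chosen by analogue type.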

[4] = molecular target: Human immunodeficiency virus type 1 reverse transcriptase (Human immunodeficiency virus 1, UniProt Q72547); test: Compound was evaluated for 50% inhibition of HIV-RT (HIV reverse transcriptase)
[5] = Compound was evaluated for the inhibition of cellular DNA polymerase (delta)
In short: (§1)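 Calf thymus pols δ and ε (0.05 unit), 30 min at 37 °C, in 50 mM Bis-Tris pH 6.5, 6 mM MgCl2, 1 mM DTT, 250 μg/mL BSA. Templates were 3.5 μM poly(dA)·oligo(dT)15 with 10 μM [3H]TTP, or activated DNA with [3H]dCTP for dCTP analogues. δ assays also received recombinant PCNA at 10 μg/mL.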

[6] = tested on: Nucleic Acid; test: Compound was evaluated for the inhibition of cellular DNA polymerase (epsilon); type: nucleic-acid assay; details: Bos taurus; in short: as §1
[7] = molecular target: T2, DNA polymerase alpha catalytic subunit (Homo sapiens, UniProt P09884); test: Compound was evaluated for the inhibition of cellular DNA polymerase (alpha)
T2 sequence (P09884 whole entry): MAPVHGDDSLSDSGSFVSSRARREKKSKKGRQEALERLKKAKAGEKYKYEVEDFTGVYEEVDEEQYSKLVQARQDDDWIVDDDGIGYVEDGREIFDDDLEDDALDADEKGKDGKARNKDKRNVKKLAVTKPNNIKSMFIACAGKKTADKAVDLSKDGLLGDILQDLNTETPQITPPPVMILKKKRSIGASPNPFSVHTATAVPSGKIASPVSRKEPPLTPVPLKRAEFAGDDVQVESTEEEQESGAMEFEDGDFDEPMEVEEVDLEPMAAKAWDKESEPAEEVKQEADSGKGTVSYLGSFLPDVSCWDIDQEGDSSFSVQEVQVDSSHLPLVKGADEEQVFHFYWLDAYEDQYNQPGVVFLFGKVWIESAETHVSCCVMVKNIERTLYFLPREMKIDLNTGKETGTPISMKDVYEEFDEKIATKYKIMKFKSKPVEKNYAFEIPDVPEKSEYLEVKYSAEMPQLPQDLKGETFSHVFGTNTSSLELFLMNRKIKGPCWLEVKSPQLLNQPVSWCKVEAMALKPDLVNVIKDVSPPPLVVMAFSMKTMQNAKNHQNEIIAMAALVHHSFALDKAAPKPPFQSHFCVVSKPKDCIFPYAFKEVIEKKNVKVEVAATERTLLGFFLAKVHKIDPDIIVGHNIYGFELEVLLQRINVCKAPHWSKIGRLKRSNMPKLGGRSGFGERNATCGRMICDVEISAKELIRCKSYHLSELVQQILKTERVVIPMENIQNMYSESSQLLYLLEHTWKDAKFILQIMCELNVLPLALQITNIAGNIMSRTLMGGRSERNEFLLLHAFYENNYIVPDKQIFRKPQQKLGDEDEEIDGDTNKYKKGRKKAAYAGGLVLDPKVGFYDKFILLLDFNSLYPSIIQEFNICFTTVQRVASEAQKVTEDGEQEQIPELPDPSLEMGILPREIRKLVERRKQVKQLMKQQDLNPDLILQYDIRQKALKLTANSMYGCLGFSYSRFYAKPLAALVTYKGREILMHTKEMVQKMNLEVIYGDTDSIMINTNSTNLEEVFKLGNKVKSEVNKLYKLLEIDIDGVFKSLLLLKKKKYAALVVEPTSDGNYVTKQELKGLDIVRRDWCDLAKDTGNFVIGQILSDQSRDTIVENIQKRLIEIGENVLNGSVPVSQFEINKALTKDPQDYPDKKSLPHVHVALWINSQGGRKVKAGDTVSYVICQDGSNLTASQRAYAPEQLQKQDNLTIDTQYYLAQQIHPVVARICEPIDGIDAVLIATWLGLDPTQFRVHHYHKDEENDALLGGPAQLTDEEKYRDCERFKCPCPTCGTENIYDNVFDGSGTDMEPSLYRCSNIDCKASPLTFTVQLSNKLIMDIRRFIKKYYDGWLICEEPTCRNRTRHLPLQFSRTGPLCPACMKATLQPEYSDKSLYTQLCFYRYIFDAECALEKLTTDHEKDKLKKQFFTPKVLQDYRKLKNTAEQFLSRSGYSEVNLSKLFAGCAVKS

Structure (SMILES)	IC50 [1]	IC50 [2]	IC50 [3]	IC50 [4]	IC50 [5]	IC50 [6]	IC50 ([3]; Hepatitis B virus)	IC50 [7]
Cc1cn([C@@H]2C[C@@H](F)[C@H](COP(=O)(O)OP(=O)(O)OP(=O)(O)O)O2)c(=O)[nH]c1=O (stereo in doubt; 16)	> 200 µM	> 100 µM		100 µM	> 200 µM	> 100 µM	0.25 µM	
O=c1ccn([C@@H]2C[C@@H](F)[C@H](COP(=O)(O)OP(=O)(O)OP(=O)(O)O)O2)c(=O)[nH]1 (stereo in doubt; 17)	> 100 µM	> 100 µM	35 µM	> 200 µM	> 200 µM			
Nc1ccn([C@@H]2C[C@@H](F)[C@H](COP(=O)(O)OP(=O)(O)OP(=O)(O)O)O2)c(=O)n1 (stereo in doubt; 18)	> 100 µM	> 50 µM	7 µM	> 100 µM	> 200 µM	> 100 µM		
Cc1cn([C@@H]2C[C@@H](F)[C@H](COP(=O)(O)OP(=O)(O)OP(=O)(O)O)O2)c(=O)nc1N (stereo in doubt; 19)	> 200 µM	> 50 µM	1.9 µM	> 100 µM	> 200 µM			> 200 µM

Now those with a lower IC50 [1], led by results:

IC50 [1]	IC50 [2]	IC50 [3]	IC50 [4]	IC50 [5]	IC50 [6]	IC50 ([3]; Hepatitis B virus)	IC50 [7]	Structure (SMILES)
2.2 µM	1.5 µM	0.15 µM	0.05 µM					Cc1cn([C@@H]2C[C@@H](F)[C@H](COP(=O)(O)OP(=O)(O)OP(=O)(O)O)O2)c(=O)[nH]c1=O (stereo in doubt)
3 µM	3.5 µM		0.07 µM	> 100 µM	> 100 µM	25 µM		O=c1ccn([C@@H]2C[C@@H](F)[C@H](COP(=O)(O)OP(=O)(O)OP(=O)(O)O)O2)c(=O)[nH]1 (stereo in doubt)
1 µM	2 µM	0.5 µM	0.5 µM	> 100 µM				Nc1ccn([C@@H]2C[C@@H](F)[C@H](COP(=O)(O)OP(=O)(O)OP(=O)(O)O)O2)c(=O)n1 (stereo in doubt)
1 µM	0.5 µM	0.03 µM	0.6 µM	100 µM	> 100 µM		> 200 µM	Cc1cn([C@@H]2C[C@@H](F)[C@H](COP(=O)(O)OP(=O)(O)OP(=O)(O)O)O2)c(=O)nc1N (stereo in doubt)
